Laboratory results from ChEMBL document CHEMBL1157352, “Potent, Plasmodium-selective farnesyltransferase inhibitors that arrest the growth of malaria parasites: structure-activity relationships of ethylenediamine-analogue scaffolds and homology model validation” (J Med Chem, 2008).

Tests used:
[1] = Selectivity for Plasmodium falciparum PFT over rat PFT
Plasmodium falciparum [2] = experiment: Inhibition of Plasmodium falciparum PFT at 50 nM
Plasmodium falciparum [3] = experiment: Inhibition of Plasmodium falciparum PFT at 5 nM
[4] = Inhibition of rat PFT by scintillation proximity assay
[5] = Inhibition of Plasmodium falciparum PFT
Plasmodium falciparum [6] = experiment: Antimalarial activity in Plasmodium falciparum K1 infected erythrocytes by [3H]hypoxanthine uptake; assay type: functional; settings: K1, 72 h, read-out: ED50 (the source's name)
Outline: (§1)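 Parasites kept per Trager–Jensen in RPMI-1640 with 2 mM L-glutamine, 25 mM HEPES, 33 mM NaHCO3, gentamicin, 20% heat-inactivated human A+ plasma. Compound in DMSO added to culture at 0.5% parasitemia and hematocrit; 37 °C, 5% CO2/5% O2/90% N2, 48 h. [8-3H]hypoxanthine (0.3 µCi) added for a further 24 h, then harvested and scintillation-counted. Uninfected-RBC background subtracted; DMSO vehicle taken as 100% growth. ED50 by linear regression.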

Plasmodium falciparum [7] = experiment: Antimalarial activity in Plasmodium falciparum 3D7 infected erythrocytes as [3H]hypoxanthine uptake; assay type: functional; settings: 3D7, 72 h, read-out: ED50 (the source's name); outline: as §1

For `Cn1cnc(S(=O)(=O)N(CCN(Cc2cncn2C)c2ccc(C#N)cc2)CC2CCN(C(=O)OC(C)(C)C)CC2)c1`, the Selectivity ratio [1] was 117, the inhibition (Plasmodium falciparum [2]) was 96% and the inhibition (Plasmodium falciparum [3]) was 81%. It also gave an IC50 [4] of 140 nM.

For `Cn1cnc(S(=O)(=O)N(CCCN(Cc2cncn2C)c2ccc(C#N)cc2)CC2CCN(C(=O)OC(C)(C)C)CC2)c1`, the inhibition (Plasmodium falciparum [2]) was 94%, the inhibition (Plasmodium falciparum [3]) was 73% and the IC50 [5] was 1 nM.

With `Cn1cnc(S(=O)(=O)N(Cc2ccccc2)[C@H]2CC[C@@H](N(Cc3cncn3C)c3ccc(C#N)cc3)CC2)c1` the inhibition (Plasmodium falciparum [2]) was 23% and the EC50 (Plasmodium falciparum [6]) was 2750 nM.

`Cn1cnc(S(=O)(=O)N(CCCN(Cc2cncn2C)c2ccc(C#N)cc2)Cc2ccccc2)c1` showed an inhibition (Plasmodium falciparum [2]) of 71%, an EC50 (Plasmodium falciparum [6]) of 2650 nM and an inhibition (Plasmodium falciparum [3]) of 16%.

In the case of `Cn1cnc(S(=O)(=O)N(CCN(Cc2cncn2C)c2ccc(C#N)cc2)Cc2ccsc2)c1`, the EC50 (Plasmodium falciparum [7]) is reported as 150 nM, the inhibition (Plasmodium falciparum [2]) is reported as 100% and the EC50 (Plasmodium falciparum [6]) is reported as 240 nM. It also gave an inhibition (Plasmodium falciparum [3]) of 91%.

Compound `Cn1cnc(S(=O)(=O)N(Cc2ccsc2)CC(C)(C)N(Cc2cncn2C)c2ccc(C#N)cc2)c1` has an EC50 (Plasmodium falciparum [7]) of 2450 nM and an inhibition (Plasmodium falciparum [2]) of 70%.

`Cn1cnc(S(=O)(=O)N(CC2CCN(C(=O)OC(C)(C)C)CC2)[C@H]2CC[C@H](N(Cc3cncn3C)c3ccc(C#N)cc3)CC2)c1` showed an inhibition (Plasmodium falciparum [2]) of 0% and an EC50 (Plasmodium falciparum [6]) of 1200 nM.

For `Cn1cnc(S(=O)(=O)N(CC2CCN(C(=O)OC(C)(C)C)CC2)[C@H]2CC[C@@H](N(Cc3cncn3C)c3ccc(C#N)cc3)CC2)c1`, the inhibition (Plasmodium falciparum [2]) was 0% and the EC50 (Plasmodium falciparum [6]) was 650 nM.

In the case of `Cn1cnc(S(=O)(=O)N(CC2CCN(C(=O)OC(C)(C)C)CC2)CC(C)(C)N(Cc2cncn2C)c2ccc(C#N)cc2)c1`, the Selectivity ratio [1] is reported as 136, the inhibition (Plasmodium falciparum [2]) is reported as 87% and the IC50 [5] is reported as 1.1 nM. For the same compound, the IC50 [4] was 150 nM.

With `Cc1ccccc1CN(CC(C)(C)N(Cc1cncn1C)c1ccc(C#N)cc1)S(=O)(=O)c1cn(C)cn1` the inhibition (Plasmodium falciparum [2]) was 98% and the inhibition (Plasmodium falciparum [3]) was 91%.

Work on `Cc1ccccc1CN(CCCN(Cc1cncn1C)c1ccc(C#N)cc1)S(=O)(=O)c1cn(C)cn1` yielded an inhibition (Plasmodium falciparum [2]) of 76% and an inhibition (Plasmodium falciparum [3]) of 24%.

For `Cc1ccccc1CN(CCN(Cc1cncn1C)c1ccc(C#N)cc1)S(=O)(=O)c1cn(C)cn1`, the inhibition (Plasmodium falciparum [2]) was 99% and the inhibition (Plasmodium falciparum [3]) was 95%.

`Cn1cnc(S(=O)(=O)N(CC2CCN(c3ncccn3)CC2)CC(C)(C)N(Cc2cncn2C)c2ccc(C#N)cc2)c1` gave an inhibition (Plasmodium falciparum [2]) of 100% and an inhibition (Plasmodium falciparum [3]) of 93%.

With `Cn1cnc(S(=O)(=O)N(CCCN(Cc2cncn2C)c2ccc(C#N)cc2)CC2CCN(c3ncccn3)CC2)c1` the inhibition (Plasmodium falciparum [2]) was 93% and the inhibition (Plasmodium falciparum [3]) was 62%.

Compound `Cn1cnc(S(=O)(=O)N(CCCN(Cc2cncn2C)c2ccc(C#N)cc2)Cc2ccsc2)c1` has an inhibition (Plasmodium falciparum [2]) of 73% and an inhibition (Plasmodium falciparum [3]) of 18%.

For `Cn1cnc(S(=O)(=O)N(CCN(Cc2cncn2C)c2ccc(C#N)cc2)CC2CCN(c3ncccn3)CC2)c1`, the inhibition (Plasmodium falciparum [2]) was 96% and the inhibition (Plasmodium falciparum [3]) was 74%.

`Cn1cnc(S(=O)(=O)N(CCN(Cc2cncn2C)c2ccc(C#N)cc2)Cc2ccccc2)c1` gave an inhibition (Plasmodium falciparum [2]) of 98% and an inhibition (Plasmodium falciparum [3]) of 86%.

Compound `Cn1cnc(S(=O)(=O)N(Cc2ccccc2)CC(C)(C)N(Cc2cncn2C)c2ccc(C#N)cc2)c1` has an inhibition (Plasmodium falciparum [2]) of 100% and an inhibition (Plasmodium falciparum [3]) of 88%.

For `Cn1cnc(S(=O)(=O)N(Cc2ccccc2)[C@H]2CC[C@H](N(Cc3cncn3C)c3ccc(C#N)cc3)CC2)c1`, the inhibition (Plasmodium falciparum [2]) was 73%.

For `Cn1cnc(S(=O)(=O)N(CC2CCN(C(=O)OC(C)(C)C)CC2)[C@@H]2CCC[C@@H]2N(Cc2cncn2C)c2ccc(C#N)cc2)c1` (racemic), the Selectivity ratio [1] was over 2.9, the inhibition (Plasmodium falciparum [2]) was 2% and the EC50 (Plasmodium falciparum [6]) was 1250 nM. For the same compound, the inhibition (Plasmodium falciparum [3]) was 3%, the IC50 [5] was 350 nM and the IC50 [4] was over 1000 nM.

In the case of `Cn1cnc(S(=O)(=O)N(CC2CCN(c3ncccn3)CC2)[C@@H]2CCC[C@@H]2N(Cc2cncn2C)c2ccc(C#N)cc2)c1` (racemic), the EC50 (Plasmodium falciparum [7]) is reported as 3000 nM, the inhibition (Plasmodium falciparum [2]) is reported as 0% and the EC50 (Plasmodium falciparum [6]) is reported as 2500 nM. For the same compound, the inhibition (Plasmodium falciparum [3]) was 10%.

`Cn1cnc(S(=O)(=O)N(Cc2ccsc2)[C@H]2CCC[C@@H]2N(Cc2cncn2C)c2ccc(C#N)cc2)c1` (racemic) gave an EC50 (Plasmodium falciparum [7]) of 2700 nM, an inhibition (Plasmodium falciparum [2]) of 57% and an EC50 (Plasmodium falciparum [6]) of 2700 nM. The inhibition (Plasmodium falciparum [3]) was 11%.

Compound `Cc1ccccc1CN([C@@H]1CC[C@@H](N(Cc2cncn2C)c2ccc(C#N)cc2)C1)S(=O)(=O)c1cn(C)cn1` (racemic) has an EC50 (Plasmodium falciparum [7]) of 2400 nM, an inhibition (Plasmodium falciparum [2]) of 33% and an EC50 (Plasmodium falciparum [6]) of 2200 nM.

For `Cc1ccccc1CN([C@@H]1CCC[C@@H]1N(Cc1cncn1C)c1ccc(C#N)cc1)S(=O)(=O)c1cn(C)cn1` (racemic), the EC50 (Plasmodium falciparum [7]) was 2800 nM, the inhibition (Plasmodium falciparum [2]) was 17% and the EC50 (Plasmodium falciparum [6]) was 2800 nM. For the same compound, the inhibition (Plasmodium falciparum [3]) was 16%.

With `Cn1cnc(S(=O)(=O)N(Cc2ccsc2)[C@@H]2CCC[C@@H]2N(Cc2cncn2C)c2ccc(C#N)cc2)c1` (racemic) the EC50 (Plasmodium falciparum [7]) was over 5000 nM, the inhibition (Plasmodium falciparum [2]) was 9% and the EC50 (Plasmodium falciparum [6]) was 4200 nM. The inhibition (Plasmodium falciparum [3]) was 0%.

`Cc1ccccc1CN([C@H]1CC[C@@H](N(Cc2cncn2C)c2ccc(C#N)cc2)C1)S(=O)(=O)c1cn(C)cn1` (racemic) showed an EC50 (Plasmodium falciparum [7]) of 2400 nM, an inhibition (Plasmodium falciparum [2]) of 24% and an EC50 (Plasmodium falciparum [6]) of 2600 nM.

`Cn1cnc(S(=O)(=O)N(CC2CCN(c3ncccn3)CC2)[C@H]2CC[C@@H](N(Cc3cncn3C)c3ccc(C#N)cc3)C2)c1` (racemic) gave an EC50 (Plasmodium falciparum [7]) of 600 nM, an inhibition (Plasmodium falciparum [2]) of 6% and an EC50 (Plasmodium falciparum [6]) of 720 nM.

For `Cc1ccccc1CN([C@H]1CCC[C@@H]1N(Cc1cncn1C)c1ccc(C#N)cc1)S(=O)(=O)c1cn(C)cn1` (racemic), the EC50 (Plasmodium falciparum [7]) was 3000 nM, the inhibition (Plasmodium falciparum [2]) was 35% and the EC50 (Plasmodium falciparum [6]) was 3200 nM. For the same compound, the inhibition (Plasmodium falciparum [3]) was 12%.

With `Cn1cnc(S(=O)(=O)N(CC2CCN(C(=O)OC(C)(C)C)CC2)[C@H]2CC[C@@H](N(Cc3cncn3C)c3ccc(C#N)cc3)C2)c1` (racemic) the EC50 (Plasmodium falciparum [7]) was 300 nM, the inhibition (Plasmodium falciparum [2]) was 83% and the EC50 (Plasmodium falciparum [6]) was 125 nM. It also gave an inhibition (Plasmodium falciparum [3]) of 33%.

Work on `Cn1cnc(S(=O)(=O)N(CC2CCN(c3ncccn3)CC2)[C@@H]2CC[C@@H](N(Cc3cncn3C)c3ccc(C#N)cc3)C2)c1` (racemic) yielded an EC50 (Plasmodium falciparum [7]) of 2600 nM, an inhibition (Plasmodium falciparum [2]) of 38% and an EC50 (Plasmodium falciparum [6]) of 1500 nM.

In the case of `Cn1cnc(S(=O)(=O)N(CC2CCN(c3ncccn3)CC2)[C@H]2CCC[C@@H]2N(Cc2cncn2C)c2ccc(C#N)cc2)c1` (racemic), the EC50 (Plasmodium falciparum [7]) is reported as 2600 nM, the inhibition (Plasmodium falciparum [2]) is reported as 28% and the EC50 (Plasmodium falciparum [6]) is reported as 750 nM. The inhibition (Plasmodium falciparum [3]) was 12%.

`Cn1cnc(S(=O)(=O)N(Cc2ccccc2)[C@@H]2CC[C@@H](N(Cc3cncn3C)c3ccc(C#N)cc3)C2)c1` (racemic) gave an EC50 (Plasmodium falciparum [7]) of 340 nM, an inhibition (Plasmodium falciparum [2]) of 93% and an EC50 (Plasmodium falciparum [6]) of 145 nM. For the same compound, the inhibition (Plasmodium falciparum [3]) was 65%.

`Cn1cnc(S(=O)(=O)N(Cc2ccccc2)[C@H]2CCC[C@@H]2N(Cc2cncn2C)c2ccc(C#N)cc2)c1` (racemic) gave an EC50 (Plasmodium falciparum [7]) of 3100 nM, an inhibition (Plasmodium falciparum [2]) of 42% and an EC50 (Plasmodium falciparum [6]) of 2350 nM. For the same compound, the inhibition (Plasmodium falciparum [3]) was 20%.

In the case of `Cn1cnc(S(=O)(=O)N(Cc2ccccc2)[C@H]2CC[C@@H](N(Cc3cncn3C)c3ccc(C#N)cc3)C2)c1` (racemic), the EC50 (Plasmodium falciparum [7]) is reported as 700 nM, the inhibition (Plasmodium falciparum [2]) is reported as 40% and the inhibition (Plasmodium falciparum [3]) is reported as 4%.

For `Cn1cnc(S(=O)(=O)N(CC2CCN(C(=O)OC(C)(C)C)CC2)[C@H]2CCC[C@@H]2N(Cc2cncn2C)c2ccc(C#N)cc2)c1` (racemic), the EC50 (Plasmodium falciparum [7]) was 2650 nM, the Selectivity ratio [1] was over 100 and the inhibition (Plasmodium falciparum [2]) was 82%. It also gave an inhibition (Plasmodium falciparum [3]) of 41%, an IC50 [5] of 10 nM and an IC50 [4] of over 1000 nM.

`Cn1cnc(S(=O)(=O)N(Cc2ccccc2)[C@@H]2CCC[C@@H]2N(Cc2cncn2C)c2ccc(C#N)cc2)c1` (racemic) gave an EC50 (Plasmodium falciparum [7]) of over 5000 nM, an inhibition (Plasmodium falciparum [2]) of 0% and an inhibition (Plasmodium falciparum [3]) of 0%.

In the case of `Cn1cnc(S(=O)(=O)N(CC2CCN(C(=O)OC(C)(C)C)CC2)[C@@H]2CC[C@@H](N(Cc3cncn3C)c3ccc(C#N)cc3)C2)c1` (racemic), the EC50 (Plasmodium falciparum [7]) is reported as 310 nM, the inhibition (Plasmodium falciparum [2]) is reported as 97% and the inhibition (Plasmodium falciparum [3]) is reported as 86%. It also gave an IC50 [5] of 3.1 nM.

In the case of `Cn1cnc(S(=O)(=O)N(Cc2ccsc2)[C@@H]2CC[C@@H](N(Cc3cncn3C)c3ccc(C#N)cc3)C2)c1` (racemic), the EC50 (Plasmodium falciparum [7]) is reported as 1500 nM, the inhibition (Plasmodium falciparum [2]) is reported as 56% and the EC50 (Plasmodium falciparum [6]) is reported as 1200 nM.

Compound `Cn1cnc(S(=O)(=O)N(Cc2ccsc2)[C@H]2CC[C@@H](N(Cc3cncn3C)c3ccc(C#N)cc3)C2)c1` (racemic) has an EC50 (Plasmodium falciparum [7]) of 2400 nM, an inhibition (Plasmodium falciparum [2]) of 15% and an EC50 (Plasmodium falciparum [6]) of 2500 nM.
